Here are results for five compounds from ChEMBL document CHEMBL1135654, “Antitumor agents. 1. Synthesis, biological evaluation, and molecular modeling of 5H-pyrido[3,2-a]phenoxazin-5-one, a compound with potent antiproliferative activity” (J Med Chem, 2002).

Assay [1] concerns CCRF-SB. In words: Compound concentration required to reduce the cell proliferation of human acute B-lymphoblastic leukemia CCRF-SB cells by 50%, using MTT method. It is filed as functional, cell-based. The essentials:
(§1)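 Leukemia/lymphoma cells in exponential growth resuspended at 1 × 10^5 cells/mL in RPMI 1640 (10% FCS, antibiotics) with serial dilutions of drug (DMSO stock 200 µM diluted in medium). Viability by MTT after 96 h at 37 °C, 5% CO2. Growth expressed as % of untreated controls; IC50 by linear regression. Controls underwent ≥3 rounds of multiplication. Mean of three independent determinations.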
On the technique in general: Tetrazolium assays rely on reduction of a dye to a coloured formazan, in cell work by metabolically active cells.

Assay [2] concerns HeLa. In words: Compound concentration required to reduce the cell proliferation of cervix carcinoma Hela cells by 50%, using MTT method. The assay is classed as functional, cell-based. To be noted: Homo sapiens. The essentials: (§2)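 Solid-tumor cells in exponential growth seeded at 5 × 10^4 cells/mL in their own medium with 10% FCS, allowed to adhere 16 h, then serially diluted drug added (DMSO stock 200 µM diluted in medium). MTT viability read 4 days later, 37 °C, 5% CO2. IC50 by linear regression from % of untreated control growth. Three independent determinations.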

The test system of assay [3] is CCRF-CEM. In words: Compound concentration required to reduce the cell proliferation of human acute T-lymphoblastic leukemia CCRF-CEM cells by 50%, using MTT method. The assay is classed as functional, cell-based. An outline of the steps:
as §1

Assay [4] relates to MT4. Description: Compound concentration required to reduce the cell proliferation of human CD4+T cells by 50%, using MTT method. It is filed as functional, cell-based. An outline of the steps:
as §1

Assay [5] relates to HEp-2. In words: Compound concentration required to reduce the cell proliferation of larynx carcinoma cells by 50%, using MTT method. The assay is classed as functional, cell-based. To be noted: Homo sapiens. The essentials:
as §2

The test system of a further assay is MCF7. In words: Antitumor activity against human breast adenocarcinoma MCF-7 cells. It is filed as functional, cell-based. The essentials: as §2
A short description of assay [6]: (§3) Cytotoxicity for Peripheral blood Lymphocytes. It is filed as functional. To be noted: Homo sapiens. An outline of the steps:
(§4)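 Human PBL from HIV-negative donors, isolated on Ficoll-Hypaque. Resting cells (1 × 10^6/mL) exposed up to 3 days to serial drug dilutions, washed, PHA-stimulated 24 h, diluted to 1 × 10^5/mL with PHA and IL-2, viability read after 6 days at 37 °C. Alternatively, PBL stimulated with PHA (2.5 µg/mL) 24 h, then grown with PHA, IL-2 (50 U/mL) and drug, and viable cells counted at day 6. Mean ± SD, three experiments.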

The subject of assay [7] is Panel leukemia (Carcinoma cell lines). In words: (§5) Cytotoxicity for lymphoblastoid cell lines. The assay is classed as functional. To be noted: Homo sapiens.
In assay [8] the test system is HEp-2. In words: Antitumor activity against larynx carcinoma Hep-2 cells. It is filed as functional, cell-based. The following applies: Homo sapiens. An outline of the steps:
as §2

A further assay relates to SK-MEL-28. In words: Antitumor activity against human skin melanoma […] cells. The assay is classed as functional, cell-based. An outline of the steps: as §2
The test system of a further assay is WIL2-NS. In words: Anti tumor activity against human splenic B-lympho blastoid Wil2-NS cells. The assay is classed as functional, cell-based. The essentials: as §1
Assay [9] can be described thus: Compound concentration required to reduce the cell proliferation of Wild type and Drug- resistant human nasopharyngeal carcinoma KB cells by 50%. It is filed as functional, cell-based. The essentials:
(§6)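 Cells seeded at 5 × 10^4 cells/mL, adhered 16 h, exposed to serial drug dilutions; MTT after 4 days. IC50 by linear regression versus untreated controls; mean ± SD of three independent determinations.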

The subject of assay [10] is MT4. In words: Antitumor activity against human CD4+T cells expressing the TAT gene of HTLV-1 MT-4 cells. It is filed as functional, cell-based. The essentials: as §1
For the next assay, the system named is HepG2. Description: Antitumor activity against human hepatocellular carcinoma HepG2 cells. It is filed as functional, cell-based. The essentials:
as §2

The test system of a further assay is SK-MES-1. In words: Antitumor activity against human lung squamous carcinoma SK-MES-1 cells. It is filed as functional, cell-based. The essentials: as §2
A short description of assay [11]: as §3. It is filed as functional. The following applies: Homo sapiens. The essentials:
as §4
The source holds these as a separate data set.

Assay [12] in a line: Effect on the proliferation Wild -type and Drug- resistant KB subclones passaged uM. It is filed as functional, Homo sapiens. The essentials:
as §6

Assay [13] has as its system HeLa. Description: Antitumor activity against cervix carcinoma Hela cells. The assay is classed as functional, cell-based. The following applies: Homo sapiens. The essentials: as §2
Assay [14] has as its system MT4. In words: Antitumor activity against […] human acute T-lymphoblastic leukemia MT-4 cells. The assay is classed as functional, cell-based. The essentials: as §1
The nature of assay [15]: Compound concentration required to reduce the cell proliferation of Wild type and drug-resistant KB subclones passaged in the presence of etoposide 7 uM by 50%. To be noted: Homo sapiens. It is filed as functional. The essentials: as §6
A further assay relates to 5637. Description: Antitumor activity against human bladder carcinoma 5637 cells. It is filed as functional, cell-based. An outline of the steps:
as §2

For a further assay, the system named is Raji. In words: Antitumor activity against human Burkitt lym phoma Raji cells. It is filed as functional, cell-based. An outline of the steps: as §1
The subject of another assay is C8166. Description: Antitumor activity against […] human acute T-lymphoblastic leukemia C8166 cells. It is filed as functional, cell-based. The essentials:
as §1

Assay [16] has as its system CCRF-CEM. In words: Antitumor activity against human acute T-lymphoblastic leukemia CCRF-CEM cells. It is filed as functional, cell-based. The essentials:
as §1

In another assay the test system is DU-145. Description: Antitumor activity against human prostate carcinoma DU145 cells. The assay is classed as functional, cell-based. An outline of the steps:
as §2

In another assay the test system is HT-29. Description: Antitumor activity against human colon adenocarcinoma HT-29 cells. It is filed as functional, cell-based. An outline of the steps: as §2
The subject of the next assay is ACHN. In words: Antitumor activity against human renal adenocarcinoma ACHN cells. It is filed as functional, cell-based. An outline of the steps: as §2
Assay [17] in a line: Compound concentration required to reduce the cell proliferation of Wild type and Drug- resistant KB subclones passaged in the presence of doxorubicin 0.09 uM by 50%. The assay is classed as functional. To be noted: Homo sapiens. An outline of the steps: as §6
For another assay, the system named is G-361. Description: Antitumor activity against human skin melanoma G-361 cells. It is filed as functional, cell-based. An outline of the steps: as §2
In another assay the test system is CRL-7065 cell line. Description: Antitumor activity against human foreskin fibroblasts CRL7065 cells. It is filed as functional, cell-based. An outline of the steps: as §2
In a further assay the test system is MOLT-4. In words: Antitumor activity against human acute T-lymphoblastic leukemia MOLT-4 cells. It is filed as functional, cell-based.
Assay [18] deals with CCRF-SB. In words: Antitumor activity against human acute B-lymphoblastic leukemia CCRF-SB cells. The assay is classed as functional, cell-based. The essentials:
as §1

The test system of a further assay is Lymphoblastoid cell. Described as §5. To be noted: Homo sapiens. It is filed as functional.
Assay [19] in a line: Effect on the proliferation wild-type and drug-resistant KB subclones passaged uM. The assay is classed as functional, Homo sapiens. An outline of the steps:
as §6

A short description of assay [20]: Effect on the proliferation Wild -type and Drug- resistant KB subclones passaged in the presence of vincristine 0.02 uM. It is filed as functional, Homo sapiens. An outline of the steps: as §6

Starred links: 1 amine or outer side, 2 acyl side, 3 side chain; linkers in the order of their positions; H or OH if unused. Positions of bridges follow the written chain, without caps; N, C: chain ends. Non-standard residues stand in square brackets, D forms with d. Residues, ends and D or L forms follow the SMILES beside them. Chains are numbered I, II in the order given. Actinocin(1to9) = Cc1c2oc3c(C)ccc(C(=O)[*:2])c3nc-2c(C(=O)[*:1])c(N)c1=O; NMeV = CN[C@H](C(=O)O)C(C)C; Sar = CNCC(=O)O Where only a bound is given, the exact number is not on record here.

In general, IC50 refers to the point on the concentration scale where inhibition reaches its midpoint. For `CC(=O)c1c2nc3c(C(C)=O)cccc3oc-2cc(=O)c1N`, the IC50 with CCRF-SB [1] is 500 nM; with HeLa [2], 2000 nM; in the assay on CCRF-CEM [3], 900 nM; with MT4 [4] it was 1800 nM; in the assay with HEp-2 [5], 1500 nM.

By CC50 is commonly meant the concentration giving 50% cytotoxicity. Read a low CC50 as harm at low concentration. `Cc1c2oc3c(C)ccc(C(=O)N[C@@H]4C(=O)N[C@H](C(C)C)C(=O)N5CCC[C@H]5C(=O)N(C)CC(=O)N(C)[C@@H](C(C)C)C(=O)O[C@@H]4C)c3nc-2c(C(=O)N[C@@H]2C(=O)N[C@H](C(C)C)C(=O)N3CCC[C@H]3C(=O)N(C)CC(=O)N(C)[C@@H](C(C)C)C(=O)O[C@@H]2C)c(N)c1=O` [DACTINOMYCIN] (I: T[dV]P[Sar][NMeV] / II: T[dV]P[Sar][NMeV]; ester I:1-I:C, II:1-II:C; linker I:N-II:N via Actinocin(1to9)): the IC50 was 6 nM with MCF7; 4 nM in the assay on HEp-2 [8]; 2 nM with SK-MEL-28; 3 nM in the assay with WIL2-NS; 5 nM in assay [9]; 1 nM with MT4 [10]. The 50% inhibitory concentration (IC50) with HepG2 was determined as 10 nM; in the assay on SK-MES-1 it was 4 nM; in [12] it was 50 nM; in the assay on HeLa [13], 8 nM; with MT4 [14] it was 1 nM; in assay [15], 200 nM. Moreover, the IC50 in the assay on 5637 came to 3 nM; in the assay with Raji it was 2 nM; in the assay on C8166, 0.8 nM; with CCRF-CEM [16], 1 nM; in the assay on DU-145, 8 nM; in the assay on HT-29, 6 nM. Besides, the IC50 is 5 nM in the assay with ACHN; 200 nM in assay [17]; 1 nM in the assay on G-361; 7 nM with CRL-7065 cell line; 1 nM with MOLT-4; 2 nM in the assay with CCRF-SB [18]. In addition, the 50% cytotoxic concentration (CC50) was found to be 2 nM in assay [6], 3 nM in assay [7] and 5 nM in assay [11].

`COc1cccc2c1C(=O)c1c(O)c3c(c(O)c1C2=O)C[C@@](O)(C(=O)CO)C[C@@H]3O[C@H]1C[C@H](N)[C@H](O)[C@H](C)O1` [DOXORUBICIN]: the results for the CC50 (in assay [6]; with Lymphoblastoid cell; in assay [11]) were 90 nM, 20 nM and 40 nM, respectively. Besides, the half-inhibitory concentration (IC50) with HEp-2 [8] turned out to be 40 nM; in the assay on SK-MEL-28, 60 nM; in assay [9] it was 60 nM; in the assay on MT4 [10], 10 nM; in the assay with HepG2, 120 nM; in the assay on SK-MES-1 it was 30 nM. Besides, the IC50 in assay [12] was determined as 400 nM; in the assay with MT4 [14], 10 nM; in [15] it was 2800 nM; in the assay with Raji, 30 nM; with C8166, 20 nM; in the assay with CCRF-CEM [16] it was 20 nM. The half-inhibitory concentration (IC50) stood at 30 nM with DU-145; 150 nM in the assay with HT-29; 40 nM with ACHN; 1800 nM in [17]; 90 nM with G-361; 500 nM in the assay with CRL-7065 cell line. The compound also returned an IC50 with CCRF-SB [18] of 30 nM.

For `COc1cc([C@@H]2c3cc4c(cc3[C@@H](O[C@@H]3O[C@@H]5CO[C@@H](C)O[C@H]5[C@H](O)[C@H]3O)[C@H]3COC(=O)[C@H]23)OCO4)cc(OC)c1O` [ETOPOSIDE], the half-inhibitory concentration (IC50) is 6200 nM in [19], 600 nM in assay [9], greater than 20000 nM in [15] and greater than 20000 nM in [17].

In the case of `CC[C@]1(O)C[C@H]2CN(CCc3c([nH]c4ccccc34)[C@@](C(=O)OC)(c3cc4c(cc3OC)N(C=O)[C@H]3[C@@](O)(C(=O)OC)[C@H](OC(C)=O)[C@]5(CC)C=CCN6CC[C@]43[C@@H]65)C2)C1` [VINCRISTINE], the 50% inhibitory concentration (IC50) was 200 nM in assay [20], 6 nM in [9], 50 nM in assay [15] and 700 nM in assay [17].
